Entries after “also recorded” stand apart in the source; their conditions may differ. *: point of attachment. Biotin = O=C1N[C@H]2[C@H](CS[C@H]2CCCCC(=O)*)N1
Tests used:
full‐length syntenin = target: T1, full‐length syntenin (Homo sapiens, UniProt O00560); assay: Surface plasmon resonance; type: binding; conditions: used as reference channel; 10 mM HEPES, 150 mM NaCl, 0.005% Tween20, pH 7.4
T1 sequence (O00560 1-298): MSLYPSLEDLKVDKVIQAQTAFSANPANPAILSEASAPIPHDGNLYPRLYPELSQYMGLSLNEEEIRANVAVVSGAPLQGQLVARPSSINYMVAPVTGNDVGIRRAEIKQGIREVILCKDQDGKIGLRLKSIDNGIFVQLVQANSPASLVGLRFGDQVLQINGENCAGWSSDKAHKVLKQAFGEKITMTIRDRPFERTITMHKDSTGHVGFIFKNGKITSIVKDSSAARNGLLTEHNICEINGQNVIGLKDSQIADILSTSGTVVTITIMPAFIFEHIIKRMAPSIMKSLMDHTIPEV

syntenin PDZ1‐2 = assay: Clonal phage ELISA against PDZ1‐2; type: binding; conditions: clonal ELISA against the baits PDZ1, PDZ2 or PDZ1‐2
Procedure, shortened: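 Syntenin PDZ1‑2 (107–275), PDZ1 (107–199) and PDZ2 (198–275) were expressed in E. coli ER2566 and purified by nickel affinity. Clones came from five rounds of selection of M13 gene‑8 libraries (random C‑terminal heptamers or internal dodecamers) on immobilized PDZ1‑2, with PBS/0.05% Tween 20 washes. Clones binding PDZ1‑2 but not control GST were sequenced, then each was tested by phage ELISA against immobilized PDZ1‑2, PDZ1 and PDZ2.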

syntenin = assay: Co-immunoprecipitation of endogenous nectin-1 and syntenin in MCF‐7 cells; type: cell-based; conditions: IP with nectin‐1 specific antibody, immunoblot with anti‐syntenin antibody
[1] = target: T2, full-length syntenin (SPR analyte) (UniProt O00560 1-298); assay: SPR
T2 sequence (looked up): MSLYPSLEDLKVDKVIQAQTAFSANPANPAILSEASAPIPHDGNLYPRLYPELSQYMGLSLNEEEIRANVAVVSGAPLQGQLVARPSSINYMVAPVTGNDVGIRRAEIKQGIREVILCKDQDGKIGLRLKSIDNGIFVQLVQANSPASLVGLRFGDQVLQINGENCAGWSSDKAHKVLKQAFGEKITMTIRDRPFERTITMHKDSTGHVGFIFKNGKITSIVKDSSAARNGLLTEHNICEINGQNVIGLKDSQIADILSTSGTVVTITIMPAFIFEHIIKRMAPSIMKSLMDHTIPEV

nectin‐1 = type: cell-based; conditions: freshly plated MCF‐7 cells, fibronectin-coated coverslips, 5 h
C‐terminus of nectin‐1 = type: binding; conditions: bait C‐terminus of nectin‐1
Procedure, shortened: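 Bait was transformed into MaV203 yeast, followed by 100 μg human fetal brain cDNA library in pEXP‑AD502. About 5 × 10^5 transformants were plated on medium lacking Trp/Leu/His with 20 mM 3‑amino‑1,2,4‑triazole, 30 °C, 5 days. Positives were checked on uracil and β‑galactosidase reporters, PCR‑amplified and retested in fresh bait yeast. Multi‑product colonies were discarded. Inserts were sequenced and in‑frame GAL4AD clones kept.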

With “Biot‐RMRKKDEGSYDLGERKPSSAAYQKAPTKEFpYA‐COOH” the “binding to syntenin by SPR (in words)” value (full‐length syntenin) was “nonbinding”.

In the case of SHWTIDI, the “binding in clonal phage ELISA (in words)” value (syntenin PDZ1‐2) is reported as “both PDZ domains are necessary for binding to this peptide”.

YYWAATGENVYS was tested, and the “binding in clonal phage ELISA (in words)” value (syntenin PDZ1‐2) was “loss of binding in phage ELISAs”.

B1: nectin‐1: cell adhesion protein PVRL1, also called nectin-1 (protein)
chain: QVVQVNDSMYGFIGTDVVLHCSFANPLPSVKITQVTWQKSTNGSKQNVAIYNPSMGVSVLAPYRERVEFLRPSFTDGTIRLSRLELEDEGVYICEFATFPTGNRESQLNLTVMAKPTNWIEGTQAVLRAKKGQDDKVLVATCTSANGKPPSVVSWETRLKGEAEYQEIRNPNGTVTVISRYRLVPSREAHQQSLACIVNYHMDRFKESLTLNVQYEPEVTIEGFDGNWYLQRMDVKLTCKADANPPATEYHWTTLNGSLPKGVEAQNRTLFFKGPINYSLAGTYICEATNPIGTRSGQVEVNITEFPYTPSPPEHGRRAGPVPTAIIGGVAGSILLVLIVVGGIVVALRRRRHTFKGDYSTKKHVYGNGYSKAGIPQHHPPMAQNLQYPDDSDDEKKAGPLGGSSYEEEEEEEEGGGGGERKVGGPHPKYDEDAKRPYFTVDEAEARQDGYGDRTLGYQYDPEQLDLAENMVSQNDGSFISKKEWYV
With B1 the “co-IP of endogenous proteins (in words)” value (syntenin) was “confirmed an interaction between the endogenous proteins”.

B2: N-terminal biotinylated nectin-1 C-terminal peptide (peptide)
peptide: Biotin-AENMVSQNDGSFISKKEWYV-OH
SMILES: CC[C@H](C)[C@H](NC(=O)[C@H](Cc1ccccc1)NC(=O)[C@H](CO)NC(=O)CNC(=O)[C@H](CC(=O)O)NC(=O)[C@H](CC(N)=O)NC(=O)[C@H](CCC(N)=O)NC(=O)[C@H](CO)NC(=O)[C@@H](NC(=O)[C@H](CCSC)NC(=O)[C@H](CC(N)=O)NC(=O)[C@H](CCC(=O)O)NC(=O)[C@H](C)NC(=O)CCCC[C@@H]1SC[C@@H]2NC(=O)N[C@@H]21)C(C)C)C(=O)N[C@@H](CO)C(=O)N[C@@H](CCCCN)C(=O)N[C@@H](CCCCN)C(=O)N[C@@H](CCC(=O)O)C(=O)N[C@@H](Cc1c[nH]c2ccccc12)C(=O)N[C@@H](Cc1ccc(O)cc1)C(=O)N[C@H](C(=O)O)C(C)C
In the case of B2, the Kd [1] is reported as 14 µM.

B3: syntenin: small adaptor protein with PDZ1-2 tandem (protein)
chain: MSLYPSLEDLKVDKVIQAQTAFSANPANPAILSEASAPIPHDGNLYPRLYPELSQYMGLSLNEEEIRANVAVVSGAPLQGQLVARPSSINYMVAPVTGNDVGIRRAEIKQGIREVILCKDQDGKIGLRLKSIDNGIFVQLVQANSPASLVGLRFGDQVLQINGENCAGWSSDKAHKVLKQAFGEKITMTIRDRPFERTITMHKDSTGHVGFIFKNGKITSIVKDSSAARNGLLTEHNICEINGQNVIGLKDSQIADILSTSGTVVTITIMPAFIFEHIIKRMAPSIMKSLMDHTIPEV
modifications: left off: GAL4AD, end not stated, kept
B3 was tested, and the “colocalization (in words)” value (nectin‐1) was “colocalizes with nectin‐1 at the sites of cell–cell contacts” and the “Y2H preference (in words)” value (C‐terminus of nectin‐1) was “preferred nectin‐1 binder; also recorded: favored ligand of the C‐terminus of nectin‐1”.
